Measurements taken from ChEMBL document CHEMBL1136050, “Synthesis, structural evaluation, and estrogen receptor interaction of 2,3-diarylpiperazines” (J Med Chem, 2002).

Tests used:
[1] = molecular target: T1, Estrogen receptor (Homo sapiens) (UniProt P03372); experiment: Activation of the estrogen receptors of MCF-7-2a cells at 10e-6 M.
T1 sequence (whole entry): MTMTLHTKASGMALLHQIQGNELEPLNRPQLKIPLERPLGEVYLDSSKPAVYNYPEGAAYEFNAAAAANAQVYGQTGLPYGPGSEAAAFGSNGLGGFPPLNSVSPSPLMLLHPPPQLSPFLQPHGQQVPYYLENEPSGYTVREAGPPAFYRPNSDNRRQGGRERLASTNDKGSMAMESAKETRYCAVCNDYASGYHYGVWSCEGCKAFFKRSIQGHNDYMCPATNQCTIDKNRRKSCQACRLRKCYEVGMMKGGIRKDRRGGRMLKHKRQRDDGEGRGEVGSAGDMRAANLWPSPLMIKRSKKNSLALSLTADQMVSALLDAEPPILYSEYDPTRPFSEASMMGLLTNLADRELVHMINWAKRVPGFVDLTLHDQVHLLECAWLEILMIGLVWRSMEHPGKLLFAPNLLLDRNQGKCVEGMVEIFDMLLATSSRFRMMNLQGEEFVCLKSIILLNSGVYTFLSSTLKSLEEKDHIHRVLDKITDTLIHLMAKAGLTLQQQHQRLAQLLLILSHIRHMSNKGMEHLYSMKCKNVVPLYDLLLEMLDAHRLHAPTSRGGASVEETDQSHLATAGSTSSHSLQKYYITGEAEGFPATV
Summary of the method: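 MCF-7-2a cells stably carrying ERE(wtc)luc, kept one week in DMEM with L-glutamine, antibiotics and dextran/charcoal-treated BCS (50 mL/L). Seeded at about 2.2 × 10^5 cells/mL in six-well plates; compound added after 24 h and cells incubated 50 h. Lysed 20 min at room temperature, luciferase luminescence read for 10 s (RLU), normalized to Bradford protein. Line value taken at 1 μM.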

[2] = tested on: Estrogen receptor alpha (Bos taurus); experiment: Relative binding affinity to Estrogen receptor alpha in calf uterine cytosol compared to [3H]E2.; conditions: Uterus

Row | SMILES | Relative activation [1] | relative binding affinity (RBA) [2]
1 | COc1ccc([C@H]2NCCN[C@H]2c2ccc(OC)cc2Cl)c(Cl)c1 | 1% | 
2 | CCN1CCN(CC)[C@@H](c2ccc(O)cc2)[C@H]1c1ccc(O)cc1 | 8% | < 0.02
3 | CCN1CCN(CC)[C@@H](c2ccc(OC)cc2)[C@H]1c1ccc(OC)cc1 | 4% | 
4 | COc1ccc([C@H]2NCCN[C@H]2c2ccc(OC)cc2)cc1 | 5% | 
5 | CCN1CCN[C@H](c2ccc(O)cc2F)[C@@H]1c1ccc(O)cc1F | 34% | 0.06
6 | CCN1CCN[C@H](c2ccc(O)cc2Cl)[C@@H]1c1ccc(O)cc1Cl | 74% | 0.42
7 | COc1ccc([C@H]2NCCN[C@H]2c2ccc(OC)cc2F)c(F)c1 | 4% | 
8 | CCN1CCN(CC)[C@@H](c2ccc(O)cc2Cl)[C@H]1c1ccc(O)cc1Cl | 37% | 0.17
9 | CCN1CCN(CC)[C@@H](c2ccc(O)cc2F)[C@H]1c1ccc(O)cc1F | 4% | 0.03
10 | COc1ccc([C@H]2NCCN[C@H]2c2c(Cl)cc(OC)cc2Cl)c(Cl)c1 | 3% | 
11 | CCN1CCN(CC)[C@@H](c2ccc(OC)cc2Cl)[C@H]1c1ccc(OC)cc1Cl | 0% | 
12 | COc1ccc(Cl)c([C@H]2NCCN[C@H]2c2c(Cl)ccc(OC)c2Cl)c1Cl | 8% | 
13 | CCN1CCN[C@H](c2ccc(OC)cc2F)[C@@H]1c1ccc(OC)cc1F | 3% | 
14 | Oc1ccc([C@H]2NCCN[C@H]2c2c(Cl)cc(O)cc2Cl)c(Cl)c1 | 20% | < 0.02
15 | Oc1ccc([C@H]2NCCN[C@H]2c2ccc(O)cc2)cc1 | -1% | < 0.02
16 | Oc1ccc([C@H]2NCCN[C@H]2c2ccc(O)cc2Cl)c(Cl)c1 | 7% | < 0.02
17 | Oc1ccc([C@H]2NCCN[C@H]2c2ccc(O)cc2F)c(F)c1 | 4% | < 0.02
18 | CCN1CCN[C@H](c2ccc(OC)cc2Cl)[C@@H]1c1ccc(OC)cc1Cl | 4% | 
19 | COc1cc(Cl)c([C@H]2NCCN[C@H]2c2c(Cl)cc(OC)cc2Cl)c(Cl)c1 | 5% | 
20 | Oc1cc(Cl)c([C@H]2NCCN[C@H]2c2c(Cl)cc(O)cc2Cl)c(Cl)c1 | 73% | 0.05
21 | CCN1CCN(CC)[C@@H](c2ccc(OC)cc2F)[C@H]1c1ccc(OC)cc1F | 7% | 
22 | Oc1ccc(Cl)c([C@H]2NCCN[C@H]2c2c(Cl)ccc(O)c2Cl)c1Cl | 12% | < 0.02
